Converted amounts (≈) assume the structure as drawn.
What was measured:
Type in all cases: functional
[1] = test system: Candida albicans; assay: Tested for minimum inhibitory concentration against Candida albicans 124 at pH of 4.5.
In short: (§1)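 Broth microdilution in malt extract broth, initial pH 4.5 or 6.5, with 1×10^3 CFU per 0.2 mL well of thawed stored cultures. Compound stocks were made in 5% DMSO/0.2% Tween 80 and diluted to final 0.05–100 μg/mL. Plates were incubated 48 h at 30 °C and read macroscopically. MIC was the lowest concentration with no detectable growth. Vehicle-only wells served as controls.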

[2] = test system: Meyerozyma guilliermondii; assay: Tested for minimum inhibitory concentration against Candida guilliermondii 80 at pH of 4.5.; in short: as §1
[3] = test system: Meyerozyma guilliermondii; assay: Tested for minimum inhibitory concentration against Candida guilliermondii 80 at pH of 6.5.; in short: as §1
[4] = test system: Pichia kudriavzevii; assay: Tested for minimum inhibitory concentration against Candida krusei 132 at pH of 4.5.; in short: as §1
[5] = test system: Pichia kudriavzevii; assay: Tested for minimum inhibitory concentration against Candida krusei 132 at pH of 6.5.; in short: as §1
[6] = test system: Candida tropicalis; assay: Tested for minimum inhibitory concentration against Candida tropicalis 43 at pH of 4.5.; in short: as §1
[7] = test system: Candida tropicalis; assay: Tested for minimum inhibitory concentration against Candida tropicalis 43 at pH of 6.5.; in short: as §1
[8] = test system: Candida albicans; assay: Tested for minimum inhibitory concentration against Candida albicans 124 at pH of 6.5.; in short: as §1
[9] = test system: Candida albicans; assay: Tested for minimum inhibitory concentration against Candida albicans 124 (Candida albicans) at pH of 4.5.; in short: as §1
[10] = test system: Meyerozyma guilliermondii; assay: Tested for minimum inhibitory concentration against Candida guilliermondii 80 (C.g) at pH of 6.5.; in short: as §1
[11] = test system: Meyerozyma guilliermondii; assay: Tested for minimum inhibitory concentration against Candida guilliermondii 80 (C.g) at pH of 4.5.; in short: as §1
[12] = test system: Candida albicans; assay: tested for minimum inhibitory concentration against Candida albicans 124 (Candida albicans) at pH of 6.5.; in short: as §1
[13] = test system: Pichia kudriavzevii; assay: Tested for minimum inhibitory concentration against Candida krusei 132 (C.k) at pH of 4.5.; in short: as §1
[14] = test system: Pichia kudriavzevii; assay: Tested for minimum inhibitory concentration against Candida krusei 132 (C.k) at pH of 6.5.; in short: as §1
[15] = test system: Candida tropicalis; assay: Tested for minimum inhibitory concentration against Candida tropicalis 43 (C.t) at pH of 4.5.; in short: as §1
[16] = test system: Candida tropicalis; assay: Tested for minimum inhibitory concentration against Candida tropicalis 43 (C.t) at pH of 6.5.; in short: as §1
[17] = test system: Candida albicans; assay: Tested for minimum subinhibitory concentration against Candida albicans 4 (Candida albicans) at pH 6.5.
In short: (§2)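 Malt extract broth microdilution, initial pH 6.5, inoculum 1×10^3 CFU per 0.2 mL well. Compound diluted from 0.08% stock (5% DMSO/0.2% Tween 80) to final 0.05–100 μg/mL. Macroscopic reading after 48 h, 30 °C. MSIC = lowest concentration giving visible growth inhibition in at least two of three triplicates. Vehicle-only negative controls.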

[18] = test system: Candida albicans; assay: Tested for minimum subinhibitory concentration against Candida albicans 88 (Candida albicans) at pH 6.5.; in short: as §2
[19] = test system: Candida albicans; assay: Tested for minimum subinhibitory concentration against Candida albicans 9 (Candida albicans) at pH 6.5.; in short: as §2
[20] = test system: Candida albicans; assay: Tested for minimum subinhibitory concentration against Candida albicans 90 (Candida albicans) at pH 6.5.; in short: as §2
[21] = test system: Candida albicans; assay: Tested for minimum subinhibitory concentration against Candida albicans 26 (Candida albicans) at pH 6.5.; in short: as §2
[22] = test system: Candida albicans; assay: Tested for minimum subinhibitory concentration against Candida albicans 3 (Candida albicans) at pH 6.5.; in short: as §2
[23] = test system: Candida albicans; assay: Tested for minimum inhibitory concentration against Candida albicans 124 (Candida albicans) at pH 6.5.
In short: (§3)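 Broth microdilution in malt extract broth, initial pH 6.5, 1×10^3 CFU per 0.2 mL well, from liquid-nitrogen-stored Sabouraud cultures. Compound from 0.08% stock in 5% DMSO/0.2% Tween 80, final 0.05–100 μg/mL. Visual reading after 48 h at 30 °C. MIC = lowest concentration with no detectable growth. Vehicle-only negative controls.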

[24] = test system: Candida albicans; assay: Tested for minimum inhibitory concentration against Candida albicans 26 (Candida albicans) at pH 6.5.; in short: as §3
[25] = test system: Candida albicans; assay: Tested for minimum inhibitory concentration against Candida albicans 3 (Candida albicans) at pH 6.5.; in short: as §3
[26] = test system: Candida albicans; assay: Tested for minimum inhibitory concentration against Candida albicans 88 (Candida albicans) at pH 6.5.; in short: as §3
[27] = test system: Candida albicans; assay: Tested for minimum inhibitory concentration against Candida albicans 9 (Candida albicans) at pH 6.5.; in short: as §3
[28] = test system: Candida albicans; assay: Tested for minimum inhibitory concentration against Candida albicans 90 (Candida albicans) at pH 6.5.; in short: as §3
[29] = test system: Meyerozyma guilliermondii; assay: Tested for minimum subinhibitory concentration against Candida guilliermondii 80 (C.g) at pH 6.5.; in short: as §2
[30] = test system: Candida albicans; assay: Tested for minimum subinhibitory concentration against Candida albicans 124 (Candida albicans) at pH 6.5.; in short: as §2
[31] = test system: Pichia kudriavzevii; assay: Tested for minimum inhibitory concentration against Candida krusei 132 (C.k) at pH 6.5.; in short: as §3
[32] = test system: Pichia kudriavzevii; assay: Tested for minimum subinhibitory concentration against Candida krusei 132 (C.k) at pH 6.5.; in short: as §2
[33] = test system: Candida tropicalis; assay: Tested for minimum inhibitory concentration against Candida tropicalis 43 (C.t) at pH 6.5.; in short: as §3
[34] = test system: Candida tropicalis; assay: Tested for minimum subinhibitory concentration against Candida tropicalis 43 (C.t) at pH 6.5.; in short: as §2
[35] = species on record: Mus musculus; assay: Tested for efficacy of compound in experimental vaginal candidosis (mouse) after oral treatment at dosage of 4 x150 mg kg e-1
In short: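 Vaginal candidiasis in hormonally conditioned female NMRI mice (18–20 g), 10 per group, inoculated intravaginally with 50 μL Sabouraud's glucose broth containing 3.5×10^4 CFU C. albicans no. 124. Dosed four times per gavage, 2 h before and 2, 18 and 24 h after infection. Vaginal swabs plated on Sabouraud's glucose agar with streptomycin (0.1 mg/mL), 48 h at 37 °C. Cure = failed reisolation.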

[36] = species on record: Mus musculus; assay: Tested for efficacy of compound in experimental systemic candidosis (mouse) after oral treatment at dosage of 8 *100 mg kg e-1
In short: (§4)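 Systemic candidiasis: female NMRI mice (18–20 g), 10 per group, infected by intravenous injection of 10⁶ CFU C. albicans no. 124 via lateral tail vein. Oral dosing twice daily on 4 consecutive days, starting 2 h before inoculation. Efficacy taken as survival rate up to day 9 after infection.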

[37] = species on record: Mus musculus; assay: Tested for efficacy of compound in experimental systemic candidosis (mouse) after oral treatment at dosage of 8 *200 mg kg e-1; in short: as §4
[38] = species on record: Rattus norvegicus; assay: Tested for efficacy of compound in experimental vaginal candidosis (rat) after oral treatment at dosage of 2x 150 mg kg e-1
In short: (§5)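 Hormonally conditioned female Wistar rats (~150 g), 10 per group, given intravaginal C. albicans no. 124, 3.5×10^4 CFU in 50 μL Sabouraud's glucose broth. Oral dosing twice, 2 h before and 18 h after infection. Vaginal swabs plated on Sabouraud's glucose agar with streptomycin (0.1 mg/mL), 48 h at 37 °C. Cured when C. albicans not reisolated.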

[39] = species on record: Rattus norvegicus; assay: Tested for efficacy of compound in experimental vaginal candidosis (rat) after oral treatment at dosage of 2x 300 mg kg e-1; in short: as §5
[40] = species on record: Rattus norvegicus; assay: Tested for efficacy of compound in experimental vaginal candidosis (rat) after tropical treatment at dosage of 9x 0.1% drug concentration
In short: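 Female Wistar rats (~150 g, hormonally conditioned, 10 per group) infected intravaginally with 3.5×10^4 CFU C. albicans no. 124 in 50 μL broth. Intravaginal gel, 0.2 mL, from 2 h post-inoculation, twice daily for 4 days (nine applications). Swabs plated one day after last treatment on Sabouraud's glucose agar with streptomycin, 48 h at 37 °C. Cure = no reisolation.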

[41] = test system: Meyerozyma guilliermondii; assay: Tested for minimum inhibitory concentration against Candida guilliermondii 80 (C.g) at pH 6.5.; in short: as §3
[42] = test system: Candida albicans; assay: Tested for minimum inhibitory concentration against Candida albicans 4 (Candida albicans) at pH 6.5.; in short: as §3

Compound: CC[C@@H](C)[C@H]1C(=O)NCC(=O)N(C)[C@@H](C(C)C)C(=O)N[C@@H](Cc2ccc(OC/C=C(\C)CCC=C(C)C)cc2)C(=O)O[C@H](C)C(=O)N2CCCC[C@H]2C(=O)N(C)[C@@H](C(C)C)C(=O)N[C@@H](C(C)C)C(=O)N(C)[C@@H](CC(=O)O)C(=O)N(C)[C@@H]([C@@H](C)CC)C(=O)N1C
- MIC [1]: > 100 µg/mL
- MIC [2]: > 100 µg/mL
- MIC [3]: > 100 µg/mL
- MIC [4]: > 100 µg/mL
- MIC [5]: > 100 µg/mL
- MIC [6]: > 100 µg/mL
- MIC [7]: > 100 µg/mL
- MIC [8]: > 100 µg/mL

Compound: C=CCOC(=O)C[C@H]1C(=O)N(C)[C@@H]([C@@H](C)CC)C(=O)N(C)[C@@H]([C@H](C)CC)C(=O)NCC(=O)N(C)[C@@H](C(C)C)C(=O)N[C@@H](Cc2ccc(OCC=C)cc2)C(=O)O[C@H](C)C(=O)N2CCCC[C@H]2C(=O)N(C)[C@@H](C(C)C)C(=O)N[C@@H](C(C)C)C(=O)N1C
- MIC [9]: > 100 µg/mL
- MIC [10]: > 100 µg/mL
- MIC [11]: > 100 µg/mL
- MIC [12]: > 100 µg/mL
- MIC [13]: > 100 µg/mL
- MIC [14]: > 100 µg/mL
- MIC [15]: > 100 µg/mL
- MIC [16]: > 100 µg/mL

Compound: CC(=O)N1CCN(c2ccc(OC[C@H]3CO[C@](Cn4ccnc4)(c4ccc(Cl)cc4Cl)O3)cc2)CC1 [KETOCONAZOLE]
- MSIC [17]: <0.05 µg/mL
- MSIC [18]: <0.05 µg/mL
- MSIC [19]: <0.05 µg/mL
- MSIC [20]: 0.39 µg/mL
- MSIC [21]: <0.05 µg/mL
- MSIC [22]: 0.19 µg/mL
- MIC [23]: > 100 µg/mL
- MIC [24]: > 100 µg/mL
- MIC [25]: 100 µg/mL (≈ 188 µM)
- MIC [26]: > 100 µg/mL
- MIC [27]: 100 µg/mL (≈ 188 µM)
- MIC [28]: > 100 µg/mL
- MSIC [29]: 0.19 µg/mL
- MSIC [30]: 0.19 µg/mL
- MIC [31]: > 100 µg/mL
- MSIC [32]: 0.78 µg/mL
- MIC [33]: > 100 µg/mL
- MSIC [34]: 6.25 µg/mL
- Efficacy [35]: 100%
- Efficacy [36]: 100%
- Efficacy [37]: 100%
- Efficacy [38]: 100%
- Efficacy [39]: 100%
- Efficacy [40]: 73%
- MIC [41]: > 100 µg/mL
- MIC [42]: > 100 µg/mL

Reference: ChEMBL document CHEMBL1127799, “Derivatives of a novel cyclopeptolide. 1. Synthesis, antifungal activity, and structure-activity relationships” (1994)
